Columns and labels:
[1] = biological target: C-C chemokine receptor type 2 (Homo sapiens) (UniProt P41597); experiment: Antagonist activity at CCR2 in human THP1 cells assessed as inhibition of CCL2-induced chemotaxis at 1000 nM after 2 hrs by microtiter format trans-well migration assay; format: functional, cell-based; conditions: THP-1
How it was run: (§1)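 Microtiter trans-well migration assay in Gey's balanced salt solution with 1 mg/mL endotoxin-free BSA, no fetal calf serum. Migration ran 2 h at 37 °C. Compounds dissolved in DMSO and added to both top and bottom compartments, final DMSO 1%.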

Mus musculus [2] = experiment: Antiinflammatory activity in mouse assessed as inhibition of LPS-induced TNFalpha upregulation at 0.075 ug, sc measured 2 hrs after LPS challenge; format: functional
How it was run: (§2)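 Murine sublethal endotoxemia: LPS given intraperitoneally, with serum TNF-α measured 2 h after the LPS injection as the end point. Compound was given subcutaneously or orally. Vehicle was 0.6% DMSO and 1% carboxymethylcellulose (final concentrations) in sterile water. Effect is reported as % relative to control.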

[3] = biological target: C-C chemokine receptor type 2 (Homo sapiens) (UniProt P41597); experiment: Antagonist activity at CCR2 in human THP1 cells assessed as inhibition of CCL2-induced chemotaxis at 0.01 nM after 2 hrs by microtiter format trans-well migration assay; format: functional, cell-based; conditions: THP-1; how it was run: as §1
[4] = Half life in Sprague-Dawley rat at 1 mg/kg, iv administered as single dose; format: ADME, organism-based; design: dose 1 mg/kg, route intravenous; conditions: in vivo
How it was run: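 Male Sprague-Dawley rats, three per compound, receive a single intravenous dose in 5% DMSO in 0.9% saline. Food and water are given ad libitum. Plasma is taken at 5, 15, 30, 60, 120, 180, 240 and 480 min. Drug is measured by LC/MS/MS after extraction with 0.1% formic acid in acetonitrile. The curve is back-extrapolated to time zero assuming an initial volume of 0.26 L/kg.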

THP-1 [5] = experiment: Endogenous chemoattractant activity at human THP1 cells assessed as cell migration at 1000 uM after 2 hrs by microtiter format trans-well migration assay; format: functional
[6] = Antagonist activity at Interleukin-8 receptor in human PMNC assessed as inhibition of CXCL8-induced chemotaxis at 0.01 nM after 2 hrs by microtiter format trans-well migration assay; format: functional; how it was run: as §1
[7] = biological target: C-X-C chemokine receptor type 4 (Homo sapiens) (UniProt P61073); experiment: Antagonist activity at CXCR4 in human THP1 cells assessed as inhibition of CXCL12-induced chemotaxis at 0.01 nM after 2 hrs by microtiter format trans-well migration assay; format: functional, cell-based; conditions: THP-1; how it was run: as §1
[8] = biological target: C-C chemokine receptor type 2 (Homo sapiens) (UniProt P41597); experiment: Antagonist activity at CCR2 in human THP1 cells assessed as inhibition of CCL2-induced chemotaxis at 0.1 nM after 2 hrs by microtiter format trans-well migration assay; format: functional, cell-based; conditions: THP-1; how it was run: as §1
[9] = biological target: C-X-C chemokine receptor type 4 (Homo sapiens) (UniProt P61073); experiment: Antagonist activity at CXCR4 in human THP1 cells assessed as inhibition of CXCL12-induced chemotaxis at 1 nM after 2 hrs by microtiter format trans-well migration assay; format: functional, cell-based; conditions: THP-1; how it was run: as §1
THP-1 [10] = experiment: Endogenous chemoattractant activity at human THP1 cells assessed as cell migration at 0.01 nM after 2 hrs by microtiter format trans-well migration assay; format: functional
Mus musculus [11] = experiment: Antiinflammatory activity in mouse assessed as inhibition of LPS-induced TNFalpha upregulation at 0.25 mg, sc measured 2 hrs after LPS challenge; format: functional; how it was run: as §2
[12] = Cmax in Sprague-Dawley rat at 3 mg/kg, po administered as single dose; format: ADME, organism-based; design: dose 3 mg/kg, route oral; conditions: in vivo
How it was run: (§3)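 Male Sprague-Dawley rats, three per compound, receive a single oral dose by gavage in 1% carboxymethylcellulose in 0.9% saline, with food and water ad libitum. Plasma is sampled from 5 to 480 min and drug is quantified by positive-mode LC/MS/MS after acetonitrile/formic acid extraction. The lower limit of quantitation is about 2 ng/mL. Exposure is AUC(0→t) by the linear/log trapezoidal rule, and F is oral fractional bioavailability.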

[13] = biological target: C-X-C chemokine receptor type 4 (Homo sapiens) (UniProt P61073); experiment: Antagonist activity at CXCR4 in human THP1 cells assessed as inhibition of CXCL12-induced chemotaxis at 1000 nM after 2 hrs by microtiter format trans-well migration assay; format: functional, cell-based; conditions: THP-1; how it was run: as §1
[14] = biological target: C-X-C chemokine receptor type 4 (Homo sapiens) (UniProt P61073); experiment: Antagonist activity at CXCR4 in human THP1 cells assessed as inhibition of CXCL12-induced chemotaxis at 0.1 nM after 2 hrs by microtiter format trans-well migration assay; format: functional, cell-based; conditions: THP-1; how it was run: as §1
[15] = biological target: T1, C-C chemokine receptor type 1 (Homo sapiens) (UniProt P32246); experiment: Antagonist activity at CCR1 in human THP1 cells assessed as inhibition of CCL3-induced chemotaxis at 1000 nM after 2 hrs by microtiter format trans-well migration assay; format: functional, cell-based; conditions: THP-1; how it was run: as §1
T1 sequence (whole entry): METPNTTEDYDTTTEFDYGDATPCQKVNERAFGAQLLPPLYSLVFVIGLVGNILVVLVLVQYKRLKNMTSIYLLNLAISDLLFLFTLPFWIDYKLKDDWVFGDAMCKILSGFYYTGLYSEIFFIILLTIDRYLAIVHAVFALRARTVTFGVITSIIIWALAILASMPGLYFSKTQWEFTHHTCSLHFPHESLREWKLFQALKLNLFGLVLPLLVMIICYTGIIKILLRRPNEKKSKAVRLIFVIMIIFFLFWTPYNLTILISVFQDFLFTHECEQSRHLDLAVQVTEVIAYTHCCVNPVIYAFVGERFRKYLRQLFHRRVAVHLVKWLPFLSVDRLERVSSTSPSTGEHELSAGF

[16] = biological target: T1, C-C chemokine receptor type 1 (Homo sapiens); experiment: Antagonist activity at CCR1 in human THP1 cells assessed as inhibition of CCL3-induced chemotaxis after 2 hrs by microtiter format trans-well migration assay; format: functional, cell-based; conditions: THP-1; how it was run: as §1
[17] = Half life in Sprague-Dawley rat at 3 mg/kg, po administered as single dose; format: ADME, organism-based; design: dose 3 mg/kg, route oral; conditions: in vivo; how it was run: as §3
THP-1 [18] = experiment: Endogenous chemoattractant activity at human THP1 cells assessed as cell migration at 1 uM after 2 hrs by microtiter format trans-well migration assay; format: functional
Mus musculus [19] = experiment: Antiinflammatory activity in mouse assessed as inhibition of LPS-induced TNFalpha upregulation at 0.000225 mg, sc measured 2 hrs after LPS challenge; format: functional
How it was run: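 Murine sublethal endotoxemia: LPS given intraperitoneally, serum TNF-α measured 2 h after LPS injection. Compound vehicle 0.6% DMSO plus 1% carboxymethylcellulose (final concentrations) in sterile water.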

[20] = biological target: T1, C-C chemokine receptor type 1 (Homo sapiens); experiment: Antagonist activity at CCR1 in human THP1 cells assessed as inhibition of CCL3-induced chemotaxis at 1 nM after 2 hrs by microtiter format trans-well migration assay; format: functional, cell-based; conditions: THP-1; how it was run: as §1
[21] = biological target: T1, C-C chemokine receptor type 1 (Homo sapiens); experiment: Antagonist activity at CCR1 in human THP1 cells assessed as inhibition of CCL3-induced chemotaxis at 100 nM after 2 hrs by microtiter format trans-well migration assay; format: functional, cell-based; conditions: THP-1; how it was run: as §1
Mus musculus [22] = experiment: Antiinflammatory activity in sc dosed mouse assessed as inhibition of LPS-induced TNFalpha upregulation measured 2 hrs after LPS challenge relative to control; format: functional
How it was run: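 Murine sublethal LPS endotoxemia screen. LPS is injected intraperitoneally and serum TNF-α is measured 2 h later as the end point. Compound is given subcutaneously or orally in a vehicle of 0.6% DMSO plus 1% carboxymethylcellulose (final concentrations) in sterile water. Values are % relative to control.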

Mus musculus [23] = experiment: Antiinflammatory activity in po dosed mouse assessed as inhibition of LPS-induced TNFalpha upregulation measured 2 hrs after LPS challenge; format: functional
THP-1 [24] = experiment: Endogenous chemoattractant activity at human THP1 cells assessed as cell migration at 10 uM after 2 hrs by microtiter format trans-well migration assay; format: functional

C-X-C chemokine receptor type 4 (Homo sapiens), sequence (P61073 whole entry): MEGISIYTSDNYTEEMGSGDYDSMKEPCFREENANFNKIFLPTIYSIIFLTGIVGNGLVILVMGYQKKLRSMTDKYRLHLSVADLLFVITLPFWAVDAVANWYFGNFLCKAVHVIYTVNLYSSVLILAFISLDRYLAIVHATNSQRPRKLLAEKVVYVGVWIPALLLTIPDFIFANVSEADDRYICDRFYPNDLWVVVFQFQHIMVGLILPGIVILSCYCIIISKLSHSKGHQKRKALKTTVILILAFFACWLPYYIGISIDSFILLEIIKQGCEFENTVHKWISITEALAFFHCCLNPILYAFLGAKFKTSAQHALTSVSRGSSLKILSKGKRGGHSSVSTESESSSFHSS
C-C chemokine receptor type 2 (Homo sapiens), sequence (P41597 whole entry, looked up): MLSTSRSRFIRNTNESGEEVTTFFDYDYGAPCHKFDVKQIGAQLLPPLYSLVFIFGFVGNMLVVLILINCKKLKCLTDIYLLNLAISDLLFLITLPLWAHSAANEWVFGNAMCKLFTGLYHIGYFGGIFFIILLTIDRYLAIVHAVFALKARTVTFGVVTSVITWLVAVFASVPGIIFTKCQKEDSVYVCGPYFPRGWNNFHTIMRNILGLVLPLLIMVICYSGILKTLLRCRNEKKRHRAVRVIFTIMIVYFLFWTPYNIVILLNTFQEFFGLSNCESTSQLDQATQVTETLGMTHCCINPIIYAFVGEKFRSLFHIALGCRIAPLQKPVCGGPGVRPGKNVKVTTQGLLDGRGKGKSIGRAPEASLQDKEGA

inhibition [1]: 97% | inhibition [3]: 12% | half-life [4]: 0.767 h | inhibition [7]: 15.5% | inhibition [8]: 53.5% | inhibition [9]: 99% | Cmax [12]: 60 ng/mL | inhibition [13]: 112% | inhibition [14]: 13% | inhibition [15]: 99.5% | ED50 [16]: 150 pM | half-life [17]: 1.7 h | inhibition [20]: 92.5% | inhibition [21]: 95%
SMILES: CCCCCCCCCCC(C)(C)C(=O)N[C@H]1CCCCNC1=O
inhibition (INH) (Mus musculus [2]): 65% | Activity (THP-1 [5]): 1602% | inhibition at 10 pM [6]: -12% | Activity (THP-1 [10]): 5337% | inhibition (INH) (Mus musculus [11]): 79% | Activity (THP-1 [18]): 4626% | inhibition (INH) (Mus musculus [19]): 68% | inhibition (INH) (Mus musculus [22]): 70% | ED50 (Mus musculus [23]): 0.3 mg/kg | Activity (THP-1 [24]): 2540%

From ChEMBL document CHEMBL1136923, “Highly potent, orally available anti-inflammatory broad-spectrum chemokine inhibitors” (J Med Chem, 2009)
